From PubChem BioAssay
Measles CPE: compounds protecting cells from measles virus cytopathic effect, primary screen, measles RdRp inhibitor project, single point, MLSMR library, absorbance; protection (pct of control), % at 4 µM; AID 841, 2007; Measles virus-infected cells, CPE protection; 140,000 tested, 1.5% active; in the data active = protection mostly above about 24%, no sharp cut-off; inactive = mostly below about 26%
HIV Rev-RRE inh: HIV-1 Rev-RRE binding inhibitors, primary screen, biochemical, FRET, protein-RNA interaction; P05866; Rev peptide-RRE RNA binding; inhibition, % at 8 µM; 97,000 tested, 0.79% active;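 active = inhibition above the screen-wide mean plus 3 SD, cut at about 35% in these data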;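 also: 0% = median DMSO wells and 100% = median Neomycin B control wells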
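Test system: labelled RRE RNA duplex and labelled Rev peptide. Times: 5 min compound–RNA preincubation, then 15 min with peptide, 25 °C. Doses: single-dose 8 µM. Measured by: FRET, excitation 480 nm, emission 540 nm donor and 671 nm acceptor. Measure: % inhibition of FRET ratio versus controls.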
hDAT+cocaine: changed hDAT dopamine uptake under cocaine IC80, either direction, primary screen, cocaine antagonist project, cell-based, LLC-PK1 hDAT, [14C]-dopamine uptake, MLSMR. Sodium-dependent dopamine transporter (Homo sapiens), Q01959. LLC-PK1 hDAT cells, [14C]-dopamine uptake with cocaine IC80; actives deviate in either direction. B-score at 10 µM. 110,000 tested, 1.3% active;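 active = Z score or B-score, a plate-position-corrected score, falls beyond the plate's 99.7% confidence bounds, in either direction; inactive = both scores lie inside the 99.7% bounds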;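 also: scored against the spread of the other compound wells on the same plate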
Target sequence (Q01959 whole entry, looked up): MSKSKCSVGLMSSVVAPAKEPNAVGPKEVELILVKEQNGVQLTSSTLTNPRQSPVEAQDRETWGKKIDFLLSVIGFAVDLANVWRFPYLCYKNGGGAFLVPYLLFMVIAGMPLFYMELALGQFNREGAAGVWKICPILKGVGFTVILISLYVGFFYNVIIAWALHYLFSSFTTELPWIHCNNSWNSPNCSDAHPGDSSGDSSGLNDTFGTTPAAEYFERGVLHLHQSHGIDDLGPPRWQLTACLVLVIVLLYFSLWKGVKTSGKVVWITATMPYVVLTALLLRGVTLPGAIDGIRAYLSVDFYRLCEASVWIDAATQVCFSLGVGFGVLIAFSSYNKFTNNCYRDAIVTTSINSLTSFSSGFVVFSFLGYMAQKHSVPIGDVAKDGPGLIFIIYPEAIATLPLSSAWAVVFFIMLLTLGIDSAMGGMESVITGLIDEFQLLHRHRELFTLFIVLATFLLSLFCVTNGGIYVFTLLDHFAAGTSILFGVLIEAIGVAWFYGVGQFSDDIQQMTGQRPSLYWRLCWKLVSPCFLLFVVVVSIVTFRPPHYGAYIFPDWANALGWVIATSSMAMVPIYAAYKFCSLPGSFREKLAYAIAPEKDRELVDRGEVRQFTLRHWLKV
Phagocytosis inh: inhibitors of macrophage phagocytosis, primary screen, imaging, J774A.1 cells, IgG beads; J774A.1 macrophage IgG-bead phagocytosis; inhibition, % at 5 µM; 110,000 tested, 0.07% active; AID 1029, 2008;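 active = inhibition above the mean of the plate negative controls plus 5 SD, cut at about 13% in these data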;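 also: phagocytic index as fraction of beads internalized from green versus red external bead signal; plate controls were DMSO negative control for no effect and cytochalasin-D positive control for full effect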
PTK2B oligo ant: antagonists of Pyk2 self-association, primary screen, Q293 cells, FERM NanoBiT luminescence, HTS; Protein-tyrosine kinase 2-beta (Homo sapiens), Q14289; hits give low values; z-score (the deposit names both 25 µM and 10 µM); 99,000 tested, 0.83% active; AID 1347419, 2020;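 active = Z-score of -3 or lower, scaled per plate to the spread of control and sample wells; inactive = z-score above -3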;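 also: negative z-score means lost luminescence so less FERM oligomerization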
Cav3 T inh: Cav3.2 calcium influx blockers – cell-based, Fluo-4 calcium fluorescence, FDSS, MLSMR library, primary screen. Voltage-dependent T-type calcium channel subunit alpha-1H (Homo sapiens), O95180. Cav3.2-expressing cells; hits give low values. B-score at 10 µM. 100,000 tested, 4% active. AID 449739, 2010;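 active = single-dose well whose peak fluorescence ratio is a statistical outlier from its plate by either plate-standardised score or position-corrected B-score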
Starred values were filed as active, the others as inactive; . = not tested or not shown; [ ] = dose if it differs, or a comment. Shown are actives, neighbours in structure and some others; about 5.9% of the full set was active somewhere.

SMILES	Measles CPE	HIV Rev-RRE inh	hDAT+cocaine	Phagocytosis inh	PTK2B oligo ant	Cav3 T inh
O=C(NCc1ccc(Cl)cc1)c1noc2c1CCCCC2	21.1	.	-0.924	-2.4	0.32	-5.03*
Cc1cccc(C(=O)N2CCN(c3ccc(C(F)(F)F)cn3)CC2)c1C	7.0	12.9	0.458	0.7	0.67	-4.71*
CCOC(=O)C(Cc1c[nH]c2ccccc12)NC(=O)c1ccco1 (configuration not stated)	8.3	6.4	-0.226	90.0*[artifact]	1	-0.0248
COCCCN1C(=O)c2[nH]nc(-c3ccccc3O)c2C1c1cccc(Cl)c1 (configuration not stated)	9.7	1.6	1.69	-0.2	-3.01*	-6.45*
O=C(CN(C(=O)CSc1nc2ccccc2o1)c1ccccc1)NC1CCCCC1	18.6	9.4	0.437	.	-1.23	-2.95*
Cc1ccc(NC(=O)CN2CCC(C(=O)c3ccc(F)cc3)CC2)cc1	24.4	13.9	1.75	.	1.06	-5.23*
CNc1ccc(/C=C/C(=O)c2cccc3ccccc23)cc1[N+](=O)[O-]	4.9	.	.	-3.0	.	.
O=c1c2ccccc2nc(-c2ccc(Cl)c(Cl)c2)n1O	11.4	5.4	-0.572	-1.1	-0.76	-4.26*
O=C(/C=C/c1ccc(Cl)c([N+](=O)[O-])c1)NCc1cccnc1	.	5.2	-0.207	.	0.16	0.126
Cc1cc(NC(=O)CSc2c(C)[nH]c3ccccc23)no1	2.4	.	-1.52	-0.6	.	-5.62*
CC(=O)Oc1ccc(C(=O)Cc2ccc3ccccc3n2)c(O)c1C	29.8	.	.	-3.4	.	.
O=C(NCc1cccc(Br)c1)C1CC(c2ccccc2[N+](=O)[O-])=NO1 (configuration not stated)	.	.	1.73	.	.	-0.0333
Cc1cc(Cl)ccc1OC(C)C(=O)N1CCCN(C(=O)C(C)Oc2ccc(Cl)cc2C)CC1 (configuration not stated)	7.8	9.7	0.784	0.7	0.81	-5.42*
CCOc1ccc(N/N=C(/C#N)C(N)=O)cc1	10.5	3.0	-1.87	.	0.4	-0.357
CCOC(=O)Cc1csc(NC(=O)c2ccc(Br)s2)n1	15.0	-0.4	2.69*	1.1	.	-1.59
Cc1sc(NC(=O)Cn2[nH]c(=O)c3ccccc3c2=O)nc1-c1ccccc1	4.2	.	.	.	.	.
Cc1onc(-c2ccccc2Cl)c1C(=O)Nc1sc2c(c1C#N)CCC2	13.1	9.4	-0.697	-0.2	0.02	-5.39*
CC(C(=O)OCC(=O)Nc1ccc(S(=O)(=O)N2CCCCC2)cc1)N1C(=O)c2ccccc2C1=O (configuration not stated)	3.6	13.4	-0.652	-0.1	0.78	-5.71*
COc1ccc(OC)c(C2C(C(=O)Nc3nc4ccccc4s3)=C(C)NC3=C2C(=O)CCC3)c1 (configuration not stated)	30.3	0.5	2.45	-2.8	-1.49	-7.49*
O=C(CNS(=O)(=O)c1ccc(Br)s1)N1CCCC1	10.8	5.4	0.681	-0.4	-0.66	-0.791
CCN(CC)c1ccc(NC(=O)CN2CCN(CC(=O)Nc3ccc(F)cc3)CC2)cc1	21.6	.	-0.243	-1.2	1.53	.
COc1cccc2cc(C(=O)NCc3ccco3)c(=Nc3ccc(C(=O)O)cc3)oc12	5.3	1.4	0.00151	.	0.69	-1.99
CC(C)CNC(=O)/C=C/c1cccs1	8.9	.	.	0.1	.	.
COC(=O)COc1ccc(/C=N/NC(=O)c2ccc(N(Cc3ccccc3)S(C)(=O)=O)cc2)cc1	10.5	.	.	-0.8	.	.
CCOC(=O)c1ccccc1-c1csc(NS(=O)(=O)c2ccc(Cl)cc2)n1	9.4	-3.7	-4.8*	0.3	-1.4	-9.16*
O=C(NNC(=S)Nc1ccc(OC(F)F)cc1)c1cc2c(s1)CCCC2	5.6	.	.	.	.	.
COc1ccc(Cl)cc1CN1CCN(c2nc(C)cc(C)c2C#N)CC1	7.2	39.7*	-0.921	0.6	-1.74	-0.218
CCNS(=O)(=O)c1cc(OC)ccc1OC	6.6	5.8	-0.662	-0.9	0.51	0.00174
CCCN1Cc2cccc(C(=O)Nc3ccc(C)cc3)c2C1=O	10.2	19.2	-7.97*	0.3	0.53	1.02
